Results taken from ChEMBL document CHEMBL3525900, “Pharmacokinetics, distribution, and metabolism of [14C]sunitinib in rats, monkeys, and humans” (Drug Metab Dispos, 2012).

Tests used:
Rattus norvegicus = assay: Tmax as total radioactivity in male Sprague-Dawley rat plasma at 15 mg/kg, po administered as single dose by LC/MS/MS analysis; format: ADME, organism-based; set-up: dose 15 mg/kg, dosed compound name [14C]Sunitinib, route oral; conditions: in vivo
Cynomolgus monkey [1] = assay: Tmax as total radioactivity in female cynomolgus monkey plasma at 6 mg/kg, po administered as single dose by LC/MS/MS analysis; format: ADME, organism-based, Macaca fascicularis; set-up: dose 6 mg/kg, dosed compound name [14C]Sunitinib, route oral; conditions: in vivo
Cynomolgus monkey [2] = assay: AUC (0 to infinity) as total radioactivity in female cynomolgus monkey plasma at 6 mg/kg, po administered as single dose by LC/MS/MS analysis; format: ADME, organism-based, Macaca fascicularis; set-up: time infinity, dose 6 mg/kg, dosed compound name [14C]Sunitinib, route oral; conditions: in vivo
Outline: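 Cynomolgus monkeys of both sexes received one oral gavage of [14C]sunitinib L-malate at 6 mg/kg (37 µCi/kg). Femoral-vein blood was taken into heparin from 0.5 to 336 h. Plasma was kept cold and protected from light, then stored at -80 °C. Total radioactivity was by scintillation counting and sunitinib by methanol-extraction LC-MS-MS. Cmax was from raw data, t½ from the log-linear terminal slope, AUC(0-∞) by linear trapezoidal rule.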

Cynomolgus monkey [3] = assay: Tmax as total radioactivity in male cynomolgus monkey plasma at 6 mg/kg, po administered as single dose by LC/MS/MS analysis; format: ADME, organism-based, Macaca fascicularis; set-up: dose 6 mg/kg, dosed compound name [14C]Sunitinib, route oral; conditions: in vivo
Liver [4] = assay: Drug concentration in male albino rat liver assessed as radioactivity per gram of tissue at 20 mg/kg administered as single dose via gastric gavage measured after 24 hrs by autoradiographic analysis; format: ADME, organism-based; set-up: dose 20 mg/kg, dosed compound name [14C]Sunitinib; conditions: in vivo, po
Blood [5] = assay: Drug concentration in male Lister Hooded pigmented rat blood assessed as radioactivity per gram of tissue at 20 mg/kg administered as single dose via gastric gavage measured after 24 hrs by autoradiographic analysis; format: ADME, organism-based; set-up: dose 20 mg/kg, dosed compound name [14C]Sunitinib; conditions: in vivo, po
Harderian gland = assay: Drug concentration in female albino rat harderian gland assessed as radioactivity per gram of tissue at 20 mg/kg administered as single dose via gastric gavage measured after 3 hrs by autoradiographic analysis; format: ADME, organism-based; set-up: dose 20 mg/kg, dosed compound name [14C]Sunitinib; conditions: in vivo, po
Outline: (§1)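 Sprague Dawley albino rats, ca 7-8 weeks old, dosed once by gastric gavage with [14C]sunitinib L-malate (15 mg freebase/kg, 100 µCi/kg). One male and one female killed by CO2 at 3, 6, 24, 72 and 168 h. Carcasses frozen in solid CO2/hexane, embedded and cut into 30 µm sagittal sections, then freeze-dried. Radioactivity quantified by whole-body autoradiography against standards by regression, background subtracted.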

[6] = Drug concentration in female albino rat salivary gland assessed as radioactivity per gram of tissue at 20 mg/kg administered as single dose via gastric gavage measured after 3 hrs by autoradiographic analysis; format: ADME, organism-based; set-up: dose 20 mg/kg, dosed compound name [14C]Sunitinib; conditions: in vivo, po; outline: as §1
Lung [7] = assay: Drug concentration in male albino rat lung assessed as radioactivity per gram of tissue at 20 mg/kg administered as single dose via gastric gavage measured after 6 hrs by autoradiographic analysis; format: ADME, organism-based; set-up: dose 20 mg/kg, dosed compound name [14C]Sunitinib; conditions: in vivo, po
[8] = Drug concentration in male albino rat lachrymal gland assessed as radioactivity per gram of tissue at 20 mg/kg administered as single dose via gastric gavage measured after 3 hrs by autoradiographic analysis; format: ADME, organism-based; set-up: dose 20 mg/kg, dosed compound name [14C]Sunitinib; conditions: in vivo, po
Lung [9] = assay: Drug concentration in male albino rat lung assessed as radioactivity per gram of tissue at 20 mg/kg administered as single dose via gastric gavage measured after 3 hrs by autoradiographic analysis; format: ADME, organism-based; set-up: dose 20 mg/kg, dosed compound name [14C]Sunitinib; conditions: in vivo, po
Zone of skin = assay: Drug concentration in female albino rat abdomen skin assessed as radioactivity per gram of tissue at 20 mg/kg administered as single dose via gastric gavage measured after 6 hrs by autoradiographic analysis; format: ADME, organism-based; set-up: dose 20 mg/kg, dosed compound name [14C]Sunitinib; conditions: in vivo, po
Outline: (§2)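 Sprague Dawley (albino) rats, ca 7-8 weeks old, received a single gastric-gavage dose of [14C]sunitinib L-malate at 20 mg/kg (15 mg freebase/kg, 100 µCi/kg). One animal per sex killed by CO2 at 3, 6, 24, 72 and 168 h, then frozen in CO2/hexane. 30 µm sagittal sections were cut and freeze-dried. Radioactivity per gram quantified by whole-body autoradiography using regression against standards. LOQ 0.04–0.06 µg freebase equiv/g.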

[10] = Drug concentration in female albino rat thyroid gland assessed as radioactivity per gram of tissue at 20 mg/kg administered as single dose via gastric gavage measured after 6 hrs by autoradiographic analysis; format: ADME, organism-based; set-up: dose 20 mg/kg, dosed compound name [14C]Sunitinib; conditions: in vivo, po
Lung [11] = assay: Drug concentration in male Lister Hooded pigmented rat lung assessed as radioactivity per gram of tissue at 20 mg/kg administered as single dose via gastric gavage measured after 168 hrs by autoradiographic analysis; format: ADME, organism-based; set-up: dose 20 mg/kg, dosed compound name [14C]Sunitinib; conditions: in vivo, po
Stomach [12] = assay: Drug concentration in female albino rat stomach assessed as radioactivity per gram of tissue at 20 mg/kg administered as single dose via gastric gavage measured after 3 hrs by autoradiographic analysis; format: ADME, organism-based; set-up: dose 20 mg/kg, dosed compound name [14C]Sunitinib; conditions: in vivo, po
Adrenal [13] = assay: Drug concentration in female albino rat adrenal assessed as radioactivity per gram of tissue at 20 mg/kg administered as single dose via gastric gavage measured after 6 hrs by autoradiographic analysis; format: ADME, organism-based; set-up: dose 20 mg/kg, dosed compound name [14C]Sunitinib; conditions: in vivo, po; outline: as §2
Blood [14] = assay: Drug concentration in female albino rat blood assessed as radioactivity per gram of tissue at 20 mg/kg administered as single dose via gastric gavage measured after 3 hrs by autoradiographic analysis; format: ADME, organism-based; set-up: dose 20 mg/kg, dosed compound name [14C]Sunitinib; conditions: in vivo, po; outline: as §2
Liver [15] = assay: Drug concentration in female albino rat liver assessed as radioactivity per gram of tissue at 20 mg/kg administered as single dose via gastric gavage measured after 6 hrs by autoradiographic analysis; format: ADME, organism-based; set-up: dose 20 mg/kg, dosed compound name [14C]Sunitinib; conditions: in vivo, po; outline: as §1
Adrenal [16] = assay: Drug concentration in male albino rat adrenal assessed as radioactivity per gram of tissue at 20 mg/kg administered as single dose via gastric gavage measured after 3 hrs by autoradiographic analysis; format: ADME, organism-based; set-up: dose 20 mg/kg, dosed compound name [14C]Sunitinib; conditions: in vivo, po
[17] = Drug concentration in male Lister Hooded pigmented rat testis assessed as radioactivity per gram of tissue at 20 mg/kg administered as single dose via gastric gavage measured after 72 hrs by autoradiographic analysis; format: ADME, organism-based; set-up: dose 20 mg/kg, dosed compound name [14C]Sunitinib; conditions: in vivo, po
Adrenal [18] = assay: Drug concentration in male Lister Hooded pigmented rat adrenal assessed as radioactivity per gram of tissue at 20 mg/kg administered as single dose via gastric gavage measured after 168 hrs by autoradiographic analysis; format: ADME, organism-based; set-up: dose 20 mg/kg, dosed compound name [14C]Sunitinib; conditions: in vivo, po
Blood [19] = assay: Drug concentration in male Lister Hooded pigmented rat blood assessed as radioactivity per gram of tissue at 20 mg/kg administered as single dose via gastric gavage measured after 168 hrs by autoradiographic analysis; format: ADME, organism-based; set-up: dose 20 mg/kg, dosed compound name [14C]Sunitinib; conditions: in vivo, po
Adrenal [20] = assay: Drug concentration in female albino rat adrenal assessed as radioactivity per gram of tissue at 20 mg/kg administered as single dose via gastric gavage measured after 168 hrs by autoradiographic analysis; format: ADME, organism-based; set-up: dose 20 mg/kg, dosed compound name [14C]Sunitinib; conditions: in vivo, po; outline: as §2
Stomach [21] = assay: Drug concentration in male albino rat stomach assessed as radioactivity per gram of tissue at 20 mg/kg administered as single dose via gastric gavage measured after 3 hrs by autoradiographic analysis; format: ADME, organism-based; set-up: dose 20 mg/kg, dosed compound name [14C]Sunitinib; conditions: in vivo, po
Spleen [22] = assay: Drug concentration in male albino rat spleen assessed as radioactivity per gram of tissue at 20 mg/kg administered as single dose via gastric gavage measured after 24 hrs by autoradiographic analysis; format: ADME, organism-based; set-up: dose 20 mg/kg, dosed compound name [14C]Sunitinib; conditions: in vivo, po
Thymus = assay: Drug concentration in male albino rat thymus assessed as radioactivity per gram of tissue at 20 mg/kg administered as single dose via gastric gavage measured after 6 hrs by autoradiographic analysis; format: ADME, organism-based; set-up: dose 20 mg/kg, dosed compound name [14C]Sunitinib; conditions: in vivo, po
[23] = Drug concentration in female Lister Hooded pigmented rat skeletal muscle assessed as radioactivity per gram of tissue at 20 mg/kg administered as single dose via gastric gavage measured after 24 hrs by autoradiographic analysis; format: ADME, organism-based; set-up: dose 20 mg/kg, dosed compound name [14C]Sunitinib; conditions: in vivo, po
Outline: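 Lister Hooded (pigmented) rats, ca 7-8 weeks old, acclimated 7 days, given [14C]sunitinib L-malate by gastric gavage at 20 mg/kg (15 mg freebase/kg, 100 µCi/kg). One male and one female killed by CO2 at 24, 72, 168 and 336 h. Carcasses frozen in solid CO2/hexane and embedded in frozen cellulose. 30 µm sagittal cryosections were freeze-dried. Tissue radioactivity measured by quantitative whole-body autoradiography against calibration standards, with background subtracted.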

Spleen [24] = assay: Drug concentration in female albino rat spleen assessed as radioactivity per gram of tissue at 20 mg/kg administered as single dose via gastric gavage measured after 72 hrs by autoradiographic analysis; format: ADME, organism-based; set-up: dose 20 mg/kg, dosed compound name [14C]Sunitinib; conditions: in vivo, po

Which Tmax (Rattus norvegicus) does the source give for `CCN(CC)CCNC(=O)c1c(C)[nH]c(/[14CH]=C2\C(=O)Nc3ccc(F)cc32)c1C.O=C(O)C[C@H](O)C(=O)O` here?
Its Tmax is 5 h.

What about the Tmax (Cynomolgus monkey [1]) of the same compound?
Its Tmax is 4 h.

What about the AUC (Cynomolgus monkey [2]) of the same compound?
The AUC was 5692 ng.Eq.hr/ml.

What about the Tmax (Cynomolgus monkey [3]) of the same compound?
The Tmax was 8 h.

What about the Radiolabel recovery (Liver [4]) of the same compound?
The Radiolabel recovery was 1.7 ugequiv.

What about the Radiolabel recovery (Blood [5]) of the same compound?
Its Radiolabel recovery is 0.16 ugequiv.

What about the Radiolabel recovery (Harderian gland) of the same compound?
Its Radiolabel recovery is 17.26 ugequiv.

And the Radiolabel recovery [6]?
Its Radiolabel recovery is 27.64 ugequiv.

What about the Radiolabel recovery (Lung [7]) of the same compound?
The Radiolabel recovery was 17.87 ugequiv.

What about the Radiolabel recovery [8] of the same compound?
Its Radiolabel recovery is 8.82 ugequiv.

And the Radiolabel recovery (Lung [9])?
Its Radiolabel recovery is 20.7 ugequiv.

And the Radiolabel recovery (Zone of skin)?
Its Radiolabel recovery is 4.73 ugequiv.

What about the Radiolabel recovery [10] of the same compound?
Its Radiolabel recovery is 11.23 ugequiv.

What about the Radiolabel recovery (Lung [11]) of the same compound?
Its Radiolabel recovery is 0.06 ugequiv.

What about the Radiolabel recovery (Stomach [12]) of the same compound?
Its Radiolabel recovery is 15.45 ugequiv.

What about the Radiolabel recovery (Adrenal [13]) of the same compound?
The Radiolabel recovery was 26.74 ugequiv.

What about the Radiolabel recovery (Blood [14]) of the same compound?
The Radiolabel recovery was 1.66 ugequiv.

And the Radiolabel recovery (Liver [15])?
The Radiolabel recovery was 15.16 ugequiv.

What about the Radiolabel recovery (Adrenal [16]) of the same compound?
The Radiolabel recovery was 25.22 ugequiv.

What about the Radiolabel recovery [17] of the same compound?
Its Radiolabel recovery is 0.87 ugequiv.

What about the Radiolabel recovery (Adrenal [18]) of the same compound?
The Radiolabel recovery was 0.74 ugequiv.

And the Radiolabel recovery (Blood [19])?
Its Radiolabel recovery is 0.06 ugequiv.

And the Radiolabel recovery (Adrenal [20])?
Its Radiolabel recovery is 0.33 ugequiv.

What about the Radiolabel recovery (Stomach [21]) of the same compound?
The Radiolabel recovery was 10.15 ugequiv.

What about the Radiolabel recovery (Spleen [22]) of the same compound?
The Radiolabel recovery was 1.23 ugequiv.

What about the Radiolabel recovery (Thymus) of the same compound?
The Radiolabel recovery was 6.43 ugequiv.

What about the Radiolabel recovery [23] of the same compound?
Its Radiolabel recovery is 0.25 ugequiv.

And the Radiolabel recovery (Spleen [24])?
The Radiolabel recovery was 0.27 ugequiv.
